In ChEMBL document CHEMBL1157731, “Novel KCNQ2/Q3 agonists as potential therapeutics for epilepsy and neuropathic pain” (J Med Chem, 2010):

What was measured:
Rattus norvegicus [1] = test: Anticonvulsant activity in po dosed Sprague-Dawley rat assessed as inhibition of pentylenetetrazole-induced seizure treated 30 mins before PTZ challenge; type: functional, organism-based
In short: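 Male Sprague-Dawley rats received compound po in 0.5% methylcellulose (1 mL/kg) 30 min before PTZ 85 mg/kg sc. Latency to tonic-clonic seizure timed from PTZ injection. No seizure within 15 min scored as protected (latency 15 min). EC50 derived from latency scores.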

[2] = Displacement of radioligand from GABAB receptor at 10 uM
[3] = target: T1, B2 bradykinin receptor (Homo sapiens) (UniProt P30411); test: Displacement of [3H]bradykinin from human recombinant bradykinin B2 receptor expressed in CHO cells; type: cell-based
T1 sequence (whole entry): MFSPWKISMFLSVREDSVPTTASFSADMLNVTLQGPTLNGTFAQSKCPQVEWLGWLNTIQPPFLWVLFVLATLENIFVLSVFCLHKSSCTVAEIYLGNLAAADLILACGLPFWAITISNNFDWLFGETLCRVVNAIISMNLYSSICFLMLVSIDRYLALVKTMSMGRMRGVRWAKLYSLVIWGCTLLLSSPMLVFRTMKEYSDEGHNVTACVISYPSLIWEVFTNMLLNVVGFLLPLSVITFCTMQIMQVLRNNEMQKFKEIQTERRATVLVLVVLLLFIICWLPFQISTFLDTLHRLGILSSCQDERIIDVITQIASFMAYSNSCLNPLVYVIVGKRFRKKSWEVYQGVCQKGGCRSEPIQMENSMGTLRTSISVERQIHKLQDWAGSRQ

[4] = target: Adenosine receptor A2a (Homo sapiens) (UniProt P29274); test: Displacement of [3H]CGS21680 from human recombinant adenosine A2A receptor expressed in HEK293 cells at 10 uM; type: cell-based
[5] = Displacement of radioligand from opiate receptor at 10 uM
[6] = target: 5-hydroxytryptamine receptor 1B (Homo sapiens) (UniProt P28222); test: Displacement of radioligand from 5HT1B receptor at 10 uM by displacement assay
[7] = target: T2, Muscarinic acetylcholine receptor M1 (Homo sapiens) (UniProt P11229); test: Displacement of radioligand from muscarinic M1 receptor at 10 uM
T2 sequence (whole entry): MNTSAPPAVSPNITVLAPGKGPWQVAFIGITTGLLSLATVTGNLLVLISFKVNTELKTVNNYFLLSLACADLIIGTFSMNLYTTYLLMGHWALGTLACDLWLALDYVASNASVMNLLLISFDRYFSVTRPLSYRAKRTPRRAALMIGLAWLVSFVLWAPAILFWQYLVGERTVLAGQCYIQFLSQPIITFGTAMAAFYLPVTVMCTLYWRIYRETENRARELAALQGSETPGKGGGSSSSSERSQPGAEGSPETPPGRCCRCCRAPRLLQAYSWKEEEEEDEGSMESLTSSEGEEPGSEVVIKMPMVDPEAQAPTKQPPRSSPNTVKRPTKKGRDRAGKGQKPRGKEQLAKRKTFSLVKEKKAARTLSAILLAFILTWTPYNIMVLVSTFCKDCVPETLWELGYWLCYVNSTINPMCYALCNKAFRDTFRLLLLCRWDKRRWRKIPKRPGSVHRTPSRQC

[8] = target: T3, Type-1 angiotensin II receptor (Homo sapiens) (UniProt P30556); test: Displacement of [125I][Sar1,Ile8]-AT2 from human recombinant AT1 angiotensin receptor expressed in HEK293 cells at 10 uM; type: cell-based
T3 sequence (whole entry): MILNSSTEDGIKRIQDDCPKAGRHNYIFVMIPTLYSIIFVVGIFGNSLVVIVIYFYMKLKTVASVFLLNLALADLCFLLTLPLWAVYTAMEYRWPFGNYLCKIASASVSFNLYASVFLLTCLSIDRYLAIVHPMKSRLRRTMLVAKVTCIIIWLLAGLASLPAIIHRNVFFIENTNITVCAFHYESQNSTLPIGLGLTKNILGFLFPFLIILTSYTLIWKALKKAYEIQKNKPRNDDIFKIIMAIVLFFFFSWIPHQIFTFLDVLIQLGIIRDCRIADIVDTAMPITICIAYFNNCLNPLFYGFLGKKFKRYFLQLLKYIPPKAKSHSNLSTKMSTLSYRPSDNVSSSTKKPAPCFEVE

[9] = target: T4, Cholecystokinin receptor type A (Homo sapiens) (UniProt P32238); test: Displacement of radioligand from cholecystokinin A receptor at 10 uM
T4 sequence (whole entry): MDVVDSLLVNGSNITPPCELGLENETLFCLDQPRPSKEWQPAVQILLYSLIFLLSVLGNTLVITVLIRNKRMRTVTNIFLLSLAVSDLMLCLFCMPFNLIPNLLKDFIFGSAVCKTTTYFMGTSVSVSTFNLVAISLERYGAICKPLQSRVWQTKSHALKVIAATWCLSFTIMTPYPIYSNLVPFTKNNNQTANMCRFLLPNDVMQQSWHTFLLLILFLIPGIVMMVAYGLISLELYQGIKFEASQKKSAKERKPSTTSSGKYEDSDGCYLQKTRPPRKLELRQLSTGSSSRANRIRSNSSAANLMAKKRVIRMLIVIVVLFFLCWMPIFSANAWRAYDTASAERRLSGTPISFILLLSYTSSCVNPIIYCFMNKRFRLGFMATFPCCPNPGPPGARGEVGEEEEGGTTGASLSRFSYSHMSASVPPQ

[10] = target: T5, Endothelin-1 receptor (Homo sapiens) (UniProt P25101); test: Displacement of [125I]endothelin-1 from human recombinant endothelin A receptor expressed in CHO cells; type: cell-based
T5 sequence (whole entry): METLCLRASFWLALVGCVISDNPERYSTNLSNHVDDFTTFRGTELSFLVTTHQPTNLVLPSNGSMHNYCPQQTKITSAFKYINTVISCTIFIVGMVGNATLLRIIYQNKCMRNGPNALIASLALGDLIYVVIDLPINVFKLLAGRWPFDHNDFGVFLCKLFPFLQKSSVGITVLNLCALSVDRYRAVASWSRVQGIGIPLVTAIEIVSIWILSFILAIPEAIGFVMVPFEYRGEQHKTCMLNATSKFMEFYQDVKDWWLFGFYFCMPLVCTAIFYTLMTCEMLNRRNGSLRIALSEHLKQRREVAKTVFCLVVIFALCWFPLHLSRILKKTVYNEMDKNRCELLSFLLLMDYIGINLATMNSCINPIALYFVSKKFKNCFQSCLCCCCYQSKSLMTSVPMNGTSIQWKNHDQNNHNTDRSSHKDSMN

[11] = target: Sodium-dependent serotonin transporter (Homo sapiens) (UniProt P31645); test: Binding affinity to SERT at 10 uM by displacement assay
Rattus norvegicus [12] = organism: Rattus norvegicus; test: Displacement of [3H]DTG from sigma opioid receptor in rat cerebral cortex; type: tissue-based
[13] = target: Sodium-dependent noradrenaline transporter (Homo sapiens) (UniProt P23975); test: Binding affinity to NET at 10 uM by displacement assay
[14] = Binding affinity to vasopressin V1 receptor at 10 uM by displacement assay
[15] = target: Histamine H1 receptor (Homo sapiens) (UniProt P35367); test: Displacement of radioligand from histamine H1 receptor at 10 uM
[16] = Binding affinity to central-type benzodiazepine receptor at 10 uM by displacement assay

Chain of 5-hydroxytryptamine receptor 1B (Homo sapiens) (P28222 whole entry): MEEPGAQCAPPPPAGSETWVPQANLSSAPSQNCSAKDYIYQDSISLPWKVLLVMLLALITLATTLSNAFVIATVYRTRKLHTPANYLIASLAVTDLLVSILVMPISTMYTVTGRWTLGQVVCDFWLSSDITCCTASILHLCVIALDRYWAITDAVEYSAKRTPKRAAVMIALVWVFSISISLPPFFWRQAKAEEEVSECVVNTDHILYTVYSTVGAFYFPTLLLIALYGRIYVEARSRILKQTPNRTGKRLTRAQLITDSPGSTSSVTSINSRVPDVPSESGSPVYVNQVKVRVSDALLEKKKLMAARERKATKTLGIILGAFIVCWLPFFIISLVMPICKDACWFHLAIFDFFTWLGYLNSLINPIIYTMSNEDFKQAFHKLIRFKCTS
Chain of Sodium-dependent serotonin transporter (Homo sapiens) (P31645 whole entry, looked up): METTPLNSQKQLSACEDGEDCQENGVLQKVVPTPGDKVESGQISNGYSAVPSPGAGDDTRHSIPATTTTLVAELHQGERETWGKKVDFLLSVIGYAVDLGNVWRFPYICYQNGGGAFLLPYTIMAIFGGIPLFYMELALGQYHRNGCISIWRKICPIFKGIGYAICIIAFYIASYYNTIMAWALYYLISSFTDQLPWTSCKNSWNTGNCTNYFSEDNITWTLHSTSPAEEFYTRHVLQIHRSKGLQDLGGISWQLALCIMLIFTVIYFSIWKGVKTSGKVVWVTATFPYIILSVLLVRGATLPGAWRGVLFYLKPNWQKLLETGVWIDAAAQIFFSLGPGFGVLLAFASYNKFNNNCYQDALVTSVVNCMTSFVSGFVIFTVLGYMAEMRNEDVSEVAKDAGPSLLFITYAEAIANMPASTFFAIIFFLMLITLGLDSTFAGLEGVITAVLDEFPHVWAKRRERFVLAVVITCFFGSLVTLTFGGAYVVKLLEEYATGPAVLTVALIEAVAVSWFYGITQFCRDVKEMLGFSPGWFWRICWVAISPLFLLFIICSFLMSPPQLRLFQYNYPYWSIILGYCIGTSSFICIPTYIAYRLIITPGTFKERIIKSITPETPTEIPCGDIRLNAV
Chain of Adenosine receptor A2a (Homo sapiens) (P29274 whole entry): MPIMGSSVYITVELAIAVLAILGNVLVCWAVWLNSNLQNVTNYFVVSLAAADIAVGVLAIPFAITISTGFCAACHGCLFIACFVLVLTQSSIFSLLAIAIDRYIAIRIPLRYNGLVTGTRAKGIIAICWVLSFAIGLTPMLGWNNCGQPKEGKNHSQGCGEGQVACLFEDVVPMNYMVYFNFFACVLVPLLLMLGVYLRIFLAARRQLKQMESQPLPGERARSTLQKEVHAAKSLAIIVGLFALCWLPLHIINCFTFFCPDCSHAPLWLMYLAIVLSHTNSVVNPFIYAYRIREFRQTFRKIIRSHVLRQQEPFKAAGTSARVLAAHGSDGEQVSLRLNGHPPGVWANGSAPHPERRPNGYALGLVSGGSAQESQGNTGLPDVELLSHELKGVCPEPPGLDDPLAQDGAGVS
Chain of Histamine H1 receptor (Homo sapiens) (P35367 whole entry): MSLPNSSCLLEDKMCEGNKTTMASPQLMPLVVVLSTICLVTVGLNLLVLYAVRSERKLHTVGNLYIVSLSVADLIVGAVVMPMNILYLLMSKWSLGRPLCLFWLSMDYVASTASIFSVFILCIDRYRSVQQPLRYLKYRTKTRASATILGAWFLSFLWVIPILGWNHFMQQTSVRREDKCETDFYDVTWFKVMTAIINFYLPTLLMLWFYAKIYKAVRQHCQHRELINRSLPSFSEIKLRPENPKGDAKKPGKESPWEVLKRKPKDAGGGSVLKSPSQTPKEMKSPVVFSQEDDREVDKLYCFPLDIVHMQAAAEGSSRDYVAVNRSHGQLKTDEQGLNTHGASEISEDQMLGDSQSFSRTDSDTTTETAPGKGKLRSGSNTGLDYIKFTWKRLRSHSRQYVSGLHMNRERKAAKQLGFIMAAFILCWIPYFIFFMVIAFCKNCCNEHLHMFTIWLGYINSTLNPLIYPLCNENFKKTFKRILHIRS
Chain of Sodium-dependent noradrenaline transporter (Homo sapiens) (P23975 whole entry): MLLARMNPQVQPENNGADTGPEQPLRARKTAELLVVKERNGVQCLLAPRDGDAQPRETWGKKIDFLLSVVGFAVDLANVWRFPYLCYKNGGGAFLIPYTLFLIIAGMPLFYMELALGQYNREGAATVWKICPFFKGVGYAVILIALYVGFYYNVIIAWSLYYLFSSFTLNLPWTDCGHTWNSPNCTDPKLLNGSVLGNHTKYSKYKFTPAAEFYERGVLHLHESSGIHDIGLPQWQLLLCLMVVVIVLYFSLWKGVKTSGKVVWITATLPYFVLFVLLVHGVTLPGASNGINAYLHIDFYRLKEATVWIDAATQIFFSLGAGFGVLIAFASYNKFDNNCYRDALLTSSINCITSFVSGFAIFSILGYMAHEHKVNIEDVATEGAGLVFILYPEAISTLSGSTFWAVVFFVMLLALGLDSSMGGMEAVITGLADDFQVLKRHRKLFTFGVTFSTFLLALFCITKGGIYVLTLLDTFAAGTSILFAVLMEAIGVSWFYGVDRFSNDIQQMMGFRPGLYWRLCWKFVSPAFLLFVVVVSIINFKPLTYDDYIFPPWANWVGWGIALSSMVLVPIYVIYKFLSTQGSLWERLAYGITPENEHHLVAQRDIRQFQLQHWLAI

Activity [2]	Activity [3]	Activity [4]	Activity [5]	Activity [6]	Activity [7]	Activity [8]	Activity [9]	Activity [10]	Activity [11]	Activity (Rattus norvegicus [12])	Activity [13]	Activity [14]	Activity [15]	Activity [16]	SMILES	EC50 (Rattus norvegicus [1])
16%	0%	0%	0%	0%	0%	0%	0%	0%	20%	0%	14%	12%	22%	0%	Cn1/c(=N/NC(=O)CC(C)(C)C)sc2cc(OC(F)(F)F)ccc21	3.8 mg/kg
12%	49%	12%	16%	0%	34%	18%	53%	0%	50%	0%	34%	22%	0%	0%	Cn1/c(=N/NC(=O)CC2CCCC2)sc2cc(OC(F)(F)F)ccc21	7.5 mg/kg
0%	0%	10%	11%	0%	21%	14%	11%	0%	16%	19%	43%	0%	0%	22%	CC(C)OC(=O)N/N=c1\sc2cc(OC(F)(F)F)ccc2n1C	2.6 mg/kg
